Experiment [1] concerns the target Sodium-dependent dopamine transporter (Rattus norvegicus, UniProt P23977). Description: Ability to inhibit high affinity reuptake of [3H]DA from dopamine transporter into nerve endings synaptosomes. Format: subcellular, Brain. An outline of the steps:
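Rat striatal P2 synaptosomes in modified KRH buffer (pH 7.4, with nialamide), preincubated with drug for 30 min at 4 °C, then 15 min at 37 °C. Uptake of [3H]DA (~5 nM final) ran for 5 min and was stopped by cold Na-free buffer and filtration. IC50 from six concentrations in triplicate; Ki by Cheng–Prusoff, 2–4 experiments.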

The target in experiment [2] is Norepinephrine transporter (Rattus norvegicus, UniProt Q9WTR4). Description: Ability to inhibit high affinity reuptake of [3H]-NE (Norepinephrine transporter) into nerve ending synaptosomes prepared from brain regions. Format: subcellular.
Chain of Norepinephrine transporter (Q9WTR4 whole entry): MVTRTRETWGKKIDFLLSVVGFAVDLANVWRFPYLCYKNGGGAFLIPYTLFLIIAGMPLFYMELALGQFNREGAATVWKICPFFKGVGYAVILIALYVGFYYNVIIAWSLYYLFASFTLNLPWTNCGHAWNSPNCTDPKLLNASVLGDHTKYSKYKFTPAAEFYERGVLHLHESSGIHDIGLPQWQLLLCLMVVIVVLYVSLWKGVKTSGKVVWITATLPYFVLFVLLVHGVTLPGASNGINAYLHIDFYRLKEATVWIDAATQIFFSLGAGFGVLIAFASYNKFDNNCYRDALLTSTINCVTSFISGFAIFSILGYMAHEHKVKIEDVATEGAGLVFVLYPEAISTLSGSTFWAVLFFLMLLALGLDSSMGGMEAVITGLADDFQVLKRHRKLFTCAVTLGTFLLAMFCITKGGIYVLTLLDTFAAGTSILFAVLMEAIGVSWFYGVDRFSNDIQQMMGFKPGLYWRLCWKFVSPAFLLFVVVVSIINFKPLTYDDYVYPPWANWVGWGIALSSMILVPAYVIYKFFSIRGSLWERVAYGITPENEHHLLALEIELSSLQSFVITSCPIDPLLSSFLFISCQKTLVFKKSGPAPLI
For experiment [3], the target named is Sodium-dependent serotonin transporter (Rattus norvegicus, UniProt P31652). Description: Inhibition of high affinity re-uptake of [3H]5-HT (serotonin) into nerve ending synaptosomes. The format is subcellular, Brain. Summed up: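 Synaptosomes (P2) from rat midbrain in modified KRH buffer (pH 7.4, with nialamide), preincubated with drug for 30 min at 4 °C, then 15 min at 37 °C. [3H]5-HT (~5 nM final) uptake ran for 5 min, then filtration and scintillation counting. IC50 from six concentrations in triplicate; Ki by Cheng–Prusoff, 2–4 experiments.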
Chain of Sodium-dependent serotonin transporter (P31652 whole entry): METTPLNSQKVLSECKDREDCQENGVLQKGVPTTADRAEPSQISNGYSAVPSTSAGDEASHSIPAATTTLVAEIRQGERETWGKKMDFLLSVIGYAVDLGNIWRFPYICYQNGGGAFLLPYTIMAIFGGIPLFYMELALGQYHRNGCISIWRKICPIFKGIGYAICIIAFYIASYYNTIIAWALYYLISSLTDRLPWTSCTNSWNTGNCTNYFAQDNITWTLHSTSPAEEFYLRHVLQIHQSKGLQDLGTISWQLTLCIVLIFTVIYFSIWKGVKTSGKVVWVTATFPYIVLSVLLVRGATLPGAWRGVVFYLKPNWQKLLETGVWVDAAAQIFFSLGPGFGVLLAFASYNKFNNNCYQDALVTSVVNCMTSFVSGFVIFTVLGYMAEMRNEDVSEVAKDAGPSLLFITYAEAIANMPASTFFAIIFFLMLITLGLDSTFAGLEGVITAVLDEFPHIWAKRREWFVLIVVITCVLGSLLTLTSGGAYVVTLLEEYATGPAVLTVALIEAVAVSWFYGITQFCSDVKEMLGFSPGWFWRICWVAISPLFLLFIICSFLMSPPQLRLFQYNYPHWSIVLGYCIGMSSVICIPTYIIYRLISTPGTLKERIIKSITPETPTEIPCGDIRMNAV

A short description of experiment [4]: Uptake ratio Ki of dopamine relative to serotonin (5-HT) at monoamine transporter.
Experiment [5] in a line: Uptake ratio Ki of norepinephrine relative to dopamine at monoamine transporter.
The nature of experiment [6]: Uptake ratio Ki of norepinephrine relative to serotonin (5-HT) at monoamine transporter.

pKi: −log10 of the molar value. Where only a bound is given, the exact number is not on record here.

The pKi is the Ki on a negative log10 scale, so that one unit is a factor of ten. Low values mean a high Ki, high ones a low Ki.

Chain of Sodium-dependent dopamine transporter (P23977 whole entry): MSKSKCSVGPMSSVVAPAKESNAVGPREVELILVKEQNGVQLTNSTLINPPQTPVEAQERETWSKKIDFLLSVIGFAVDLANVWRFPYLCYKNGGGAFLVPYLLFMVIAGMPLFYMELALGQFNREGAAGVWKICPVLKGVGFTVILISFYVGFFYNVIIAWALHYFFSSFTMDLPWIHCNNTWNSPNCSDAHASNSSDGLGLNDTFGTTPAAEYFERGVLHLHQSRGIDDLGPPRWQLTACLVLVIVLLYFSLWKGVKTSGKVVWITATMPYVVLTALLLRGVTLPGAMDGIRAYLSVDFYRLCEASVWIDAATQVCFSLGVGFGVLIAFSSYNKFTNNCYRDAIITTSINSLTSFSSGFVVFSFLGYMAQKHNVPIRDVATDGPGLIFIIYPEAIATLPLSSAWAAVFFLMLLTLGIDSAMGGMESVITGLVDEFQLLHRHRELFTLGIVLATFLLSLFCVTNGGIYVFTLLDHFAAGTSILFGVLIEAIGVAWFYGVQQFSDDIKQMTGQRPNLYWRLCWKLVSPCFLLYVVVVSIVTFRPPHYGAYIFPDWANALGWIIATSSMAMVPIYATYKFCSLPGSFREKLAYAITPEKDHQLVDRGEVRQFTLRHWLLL

Turning to `CC(=O)OCC1C2CC3CCC1N3C/C2=C\c1cccc(Cl)c1` (stereo unspecified), the results for the pKi in experiment [1], in experiment [2] and in experiment [3] were 5.22, 5.93 and 7.03, respectively. Besides, the Ratio in experiment [4] worked out at 64.4; in experiment [5] it was 0.2; in experiment [6], 12.7.

On to `O=C(OCC1C2CC3CCC1N3C/C2=C\c1ccc2ccccc2c1)c1ccccc1` (stereo unspecified), for which the pKi is 5.26 in experiment [1], 5.49 in experiment [2] and 10.00 in experiment [3]. In addition, the Ratio in experiment [4] was determined as 55300; in experiment [5], 0.58; in experiment [6], 32200.

Consider `COC(=O)C1C2CC3CCC1N3C/C2=C\c1ccc(C)c(Cl)c1` (stereo unspecified), for which the pKi in experiment [1] is < 5.00; in experiment [2], 6.70; in experiment [3] it was 8.19. In addition, the Ratio is > 1560 in experiment [4], < 0.02 in experiment [5] and 31 in experiment [6].

`Clc1ccc(/C=C2\CN3C4CCC3C(COc3ccc(I)cc3)C2C4)cc1Cl` (stereo unspecified): the pKi was 4.86 in experiment [1], 5.60 in experiment [2] and 5.93 in experiment [3]. Moreover, the Ratio is 11.7 in experiment [4], 0.18 in experiment [5] and 2.1 in experiment [6].

Regarding `COC(=O)C1C2CC3CCC1N3C/C2=C\c1ccc(OC)cc1` (stereo unspecified), the figures for the negative logarithm of the Ki (pKi) in experiment [1], in experiment [2] and in experiment [3] were 5.50, 6.73 and 7.25, respectively. Further, the Ratio in experiment [4] was 55.9; in experiment [5], 0.06; in experiment [6], 3.3.

Turning to `COC(=O)C1C2CC3CCC1N3C/C2=C\c1cc(Cl)cc(Cl)c1` (stereo unspecified), the values for the pKi in experiment [1], in experiment [2] and in experiment [3] were 5.25, 5.39 and 6.36, respectively. Also, the Ratio stood at 12.8 in experiment [4], 0.73 in experiment [5] and 9.4 in experiment [6].

In the case of `O=C(OCC1C2CC3CCC1N3C/C2=C\c1ccc(Br)c(Cl)c1)c1ccccc1` (stereo unspecified), the pKi in experiment [1] is < 5.00; in experiment [2], 5.42; in experiment [3], 8.49. Further, the Ratio was > 3120 in experiment [4], < 0.38 in experiment [5] and 1200 in experiment [6].

Consider `COC(=O)C1C2CC3CCC1N3C/C2=C\c1ccc(F)c(F)c1` (stereo unspecified), for which the negative-log Ki (pKi) was 5.13 in experiment [1], 6.40 in experiment [2] and 7.00 in experiment [3]. In addition, the Ratio in experiment [4] was found to be 73.7; in experiment [5], 0.05; in experiment [6], 3.9.

On to `COC(=O)C1C2CC3CCC1N3C/C2=C\c1cccc2ccccc12` (stereo unspecified), for which the pKi in experiment [1] is 5.01; in experiment [2], 5.27; in experiment [3], 6.92. The Ratio amounted to 80.3 in experiment [4], 0.55 in experiment [5] and 44 in experiment [6].

Turning to `O=C(Oc1ccccc1)C1C2CC3CCC1N3C/C2=C\c1ccc(Cl)c(Cl)c1` (stereo unspecified), the pKi in experiment [1] is 5.35; in experiment [2] it was 5.62; in experiment [3], 7.32. The Ratio in experiment [4] worked out at 91.9; in experiment [5], 0.54; in experiment [6] it was 49.9.

On to `O=C(OCC1C2CC3CCC1N3C/C2=C\c1ccc(Cl)c(Cl)c1)c1ccccc1` (stereo unspecified), for which the pKi in experiment [1] was 4.85; in experiment [2], 5.51; in experiment [3], 8.51. For the same compound, the Ratio in experiment [4] worked out at 4550; in experiment [5], 0.22; in experiment [6], 990.

For the origin of these results see ChEMBL document CHEMBL1135937, “Further studies on conformationally constrained tricyclic tropane analogues and their uptake inhibition at monoamine transporter sites: synthesis of (Z)-9-(substituted arylmethylene)-7-azatricyclo[4.3.1.0(3,7)]decanes as a novel class of serotonin transporter inhibitors” (J Med Chem, 2002).
